# Compound activity deposited in PubChem BioAssay by several laboratories.
# Rows were chosen to be rich in hits. Some 2.5% of all compounds tested hit in one or more screens of this group.
# UCH37 DUB inh – blocks the human deubiquitinase UCH37; Q9Y5K5; purified proteasome/UCH37, Ub-AMC cleavage fluorescence; inhibition, % (concentration not given with the values); actives 0.33% (n = 330,000);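 active = mean inhibition over replicate wells above about 20%, limit read from the data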
#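 Test system – human UCH37 enzyme supplied as purified proteasome complex · Incubation – 30 min preincubation with enzyme, 25 min cleavage at room temperature · Detection – AMC fluorescence from Ub-AMC cleavage, excitation 355 nm, emission 460 nm · Benchmarks – no-proteasome wells (full inhibition) and compound-free wells (no inhibition)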
# Rce1 inhib – yeast Ras-converting enzyme inhibition | Q03530 | yeast membranes, quenched prenylated peptide cleavage fluorescence | calls only | actives 0.27% (n = 290,000);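 active = fall in fluorescence gain of 50% or more versus controls, with final raw signal at or below 3038400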
# T cell modulator – modulates CD8 T cell binding to vesicles | actives 0.068% (n = 330,000) | response (vesicle binding), % at 7 µM | 2C CD8+ T cell-vesicle binding, flow cytometry; stronger effect = lower value;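 active = response, share of CD8 T cells binding vesicles, and their 90th percentile fluorescence all below set limits, cut at about 80% in these data, passing the limit was not always enough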;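 also: values below 100% mean blocked vesicle binding to the CD8+ T cells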
#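 Material: 2C TCR transgenic mouse naive CD8+ T cells, MACS-purified. Also added: QL9-charged Drosophila Ld/ICAM-1/B7-1 vesicles. Timing: binding 1.5 h at 37 °C. Measured by: high-throughput flow cytometry with anti-B7-1 and anti-CD8 staining. Read-out: percent CD8+ FL2 mean versus row control. Controls: Unloaded micro-vesicles (low), QL9 vesicles with 0.7% DMSO (high).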
# MEKK2wt PB1 HTS – raises or lowers MEK5 binding to wildtype human MEKK2 PB1 domain. Q9Y2U5. bead flow cytometry, Alexa488-MEK5 binding to MEKK2 WT; actives lie on both sides. binding response (% of control), % at 10 µM. actives 1.1% (n = 290,000); in the data active = binding response below about 67% or above about 130%
# MEKK3 PB1 HTS – modulators (inhibitors or enhancers) of MEK5 binding to human MEKK3 PB1 domain; binding response (% of control), % at 10 µM; bead-based flow cytometry, Alexa488-MEK5 binding to MEKK3; actives lie on both sides; 0 = blocked by unlabeled MEK5, 100 = vehicle; Q99759; actives 1.4% (n = 290,000);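 active = binding response more than 3 SD above or below the average of its plate-row segment, actives on both sides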;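 also: Alexa488 bead fluorescence after subtracting the streptavidin-only scavenger bead signal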
# Target sequence (Q99759 whole entry, looked up, the tested form may be a part): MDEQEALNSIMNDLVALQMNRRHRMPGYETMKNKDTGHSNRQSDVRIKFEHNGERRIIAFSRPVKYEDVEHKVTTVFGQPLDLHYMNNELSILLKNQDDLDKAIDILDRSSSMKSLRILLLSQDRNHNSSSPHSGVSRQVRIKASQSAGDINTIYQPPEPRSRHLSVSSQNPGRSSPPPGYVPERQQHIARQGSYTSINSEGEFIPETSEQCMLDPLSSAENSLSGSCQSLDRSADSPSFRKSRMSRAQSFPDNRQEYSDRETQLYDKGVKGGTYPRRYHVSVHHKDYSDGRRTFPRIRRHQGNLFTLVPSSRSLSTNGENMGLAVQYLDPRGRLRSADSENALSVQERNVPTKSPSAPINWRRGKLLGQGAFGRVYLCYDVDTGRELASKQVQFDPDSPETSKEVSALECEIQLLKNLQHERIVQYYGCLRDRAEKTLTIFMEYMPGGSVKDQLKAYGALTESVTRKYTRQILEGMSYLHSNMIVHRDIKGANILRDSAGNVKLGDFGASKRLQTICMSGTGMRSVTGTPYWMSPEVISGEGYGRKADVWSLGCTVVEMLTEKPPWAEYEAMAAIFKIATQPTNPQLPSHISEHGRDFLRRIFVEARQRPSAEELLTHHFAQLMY
# MEKK2 mut-MEK5 – signal of MEK5 binding to mutant human MEKK2 PB1 domain. actives 0.35% (n = 290,000). percent response, % at 10 µM. AID 1530. bead flow cytometry, Alexa488-MEK5 binding to MEKK2 mutant; in the data active = percent response above about 24%, passing the limit was not always enough
# UCH37 confirm – UCH37 Ub-AMC cleavage inhibition, confirmed | inhibition, % at 20 µM | Proteasome-bound UCH37, Ub-AMC cleavage fluorescence | shares compounds with UCH37 DUB inh | actives 27% (n = 480) | AID 624100;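 active = average inhibition over replicates above about 50%, so the earlier screening hit is confirmed, limit read from the data; inactive = the rest, counted as false positives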;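 also: based on cleavage rate fitted by regression over a 30 min kinetic read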
# Hits are given with their value; - = inactive; . = no result given.
SMILES,UCH37 DUB inh,Rce1 inhib,T cell modulator,MEKK2wt PB1 HTS,MEKK3 PB1 HTS,MEKK2 mut-MEK5,UCH37 confirm
CCOc1ccc(/C=C2/SC(=S)N(C(C(=O)O)c3ccccc3)C2=O)cc1OCC (stereo not given),51,.,.,-,-,-,-
COC(=O)N/N=C/c1cc(C)n(-c2ccc(Br)cc2)c1C,.,-,-,-,-,-,.
O=C(NC(=S)N1CCN(Cc2ccc3c(c2)OCO3)CC1)c1cccc(Br)c1,-,-,-,-,-,-,.
O=C(NN=C/C=C/c1ccccc1)c1cnccn1,-,.,.,.,.,.,.
O=C(COC(=O)c1ccc([N+](=O)[O-])s1)Nc1cccc(S(=O)(=O)NC2=NCCCCC2)c1,62.2,-,-,-,-,-,-
CC(=O)C(=NNc1ccccc1Cl)Sc1cccc2cccnc12,-,.,.,.,.,.,.
NC1=C(Br)C(=O)c2ccccc2C1=O,34.3,-,-,-,-,-,-
CN(C)c1ccc(/C=C/c2ccc3ccccc3[n+]2C)cc1,25.1,-,-,2.0,-,-,-
CNC(=O)OCc1cccc(COC(=O)NC)n1,35,-,-,-,-,-,-
CCCCOC(=O)C[N+](C)(C)CCOC1CC2CCC1(C)C2(C)C (stereo not given),-,-,-,-,-,-,.
CCn1ncc(C=NNC(=O)Cc2ccc([N+](=O)[O-])cc2)c1C,-,.,.,.,.,.,.
COc1ccc(-c2ccnc3nc(N=CN(C)C)nn23)cc1,-,.,.,.,.,.,.
CN=c1scc(-c2ccc(OC)cc2)n1N=C(C)c1cccnc1,-,.,.,.,.,.,.
CN(C(=O)CSc1nccc(=O)[nH]1)C1CCCCC1,-,.,-,.,.,.,.
Cc1ccc(-c2c(C(=O)NN=Cc3ccco3)nnn2-c2nonc2N)cc1,-,.,.,.,.,.,.
COc1ccc(NC(=O)C2CCCCN2N)cc1OC (stereo not given),29.2,-,-,-,-,-,-
O=C(COC(=O)c1ccc([N+](=O)[O-])s1)Nc1ccccc1,59.5,-,-,-,-,-,-
CCOC(=O)/C(=C/C=C1\Sc2ccccc2N1CC)C(C)=O,30,-,-,-,-,-,-
O=S(=O)(Nc1cc(Sc2ncn[nH]2)c(O)c2ccccc12)c1ccccc1,38.0,.,.,-,-,-,69.5
CCN1/C(=C/C=C/c2oc3ccc(-c4ccccc4)cc3[n+]2CC)Oc2ccc(-c3ccccc3)cc21,35,-,-,.,.,.,76
CCOC(=O)c1c2c(n(C)c1C)C(=O)C(=O)c1ccc(Br)cc1-2,56,-,-,-,-,-,70
CNC1=C(N(C(C)=O)c2ccc(Br)cc2)C(=O)c2ccccc2C1=O,50.7,-,-,-,-,-,74.4
COc1ccc(S(=O)(=O)N2CCOCC2)cc1NC(=O)COC(=O)c1ccc([N+](=O)[O-])s1,62.4,.,-,.,.,.,-
O=C(O)CC1S/C(=N/N=C/C=C/c2ccccc2)NC1=O (stereo not given),25,-,-,-,-,-,-
O=C(CN(Cc1ccccc1)S(=O)(=O)c1ccccc1)NN=Cc1ccccc1[N+](=O)[O-],-,.,.,.,.,.,.
SMILES,UCH37 DUB inh,Rce1 inhib,T cell modulator,MEKK2wt PB1 HTS,MEKK3 PB1 HTS,MEKK2 mut-MEK5,UCH37 confirm
CCC1OC2(C)OC(=N)C1(C#N)C(C#N)(C#N)C2c1ccccc1 (stereo not given),-,-,-,-,-,-,.
COc1cc(Cl)c(NC2=CC(=O)C(=O)c3ccccc32)c(OC)c1,54,.,-,.,.,.,-
O=C(COC(=O)c1ccc([N+](=O)[O-])s1)Nc1ccc(F)cc1,67,.,-,.,.,.,77
COc1ccc(Cl)cc1NC(=O)C[n+]1ccccc1,-,-,-,-,-,-,.
N#C/C(=C\c1ccc(N2CCCCC2)o1)C(N)=O,30,-,-,-,-,-,-
CCCCOc1ccccc1C=NNC(=O)CC#N,-,.,.,.,.,.,.
O=C(NC1(O)C(=O)c2ccccc2C1=O)c1ccc(C(F)(F)F)cc1,79.0,-,-,-,-,-,69.3
Cc1ccc(NN=Cc2cccnc2)cc1,-,.,.,.,.,.,.
Cc1ccc(C(=O)NC2(O)C(=O)c3ccccc3C2=O)cc1C,78.2,-,-,-,-,-,60.8
O=C(O)CN1C(=O)/C(=C\c2cc(Br)ccc2OCc2ccc(F)cc2)SC1=S,27,-,-,-,-,-,69
C=C(C)C1CC=C(C)C(=NNC(=O)CCc2ccccc2)C1 (stereo not given),-,.,.,.,.,.,.
CCC/C=C1/CCCOC(C(=O)NCc2ccccc2)(C(F)(F)F)C1 (stereo not given),-,-,-,-,-,-,.
COc1cc([N+](=O)[O-])ccc1-c1ccc(/C=C2\C(=O)ON=C2c2ccccc2)o1,34.0,.,.,.,.,.,-
CCOC(=O)c1sc(Nc2ccccc2Cl)nc1C,-,-,-,-,-,-,.
CN1CCN(C2=CC3=CC(=C(C#N)C#N)CCC3CC2)CC1 (stereo not given),26.0,.,.,-,-,-,-
O=C(COC(=O)c1ccc([N+](=O)[O-])s1)NC(c1ccccc1)c1ccccc1,-,-,-,-,-,-,.
CC(=O)N1N=C(c2cccc(NS(C)(=O)=O)c2)CC1c1ccc2c(c1)OCO2 (stereo not given),-,.,-,-,-,-,.
O=C(NN=C/C=C/c1ccccc1)C(O)c1ccccc1 (stereo not given),-,.,.,.,.,.,.
Cc1cc(NCCCn2ccnc2)n2ncc(-c3ccc(Cl)cc3)c2n1,-,-,-,-,-,-,.
CCCCCc1ccc(-c2cn(Cc3ccc(C)cc3)nn2)cc1,35.4,-,-,-,-,-,-
O=C(O)c1cccc(CN2C(=O)S/C(=C/c3ccccc3[N+](=O)[O-])C2=O)c1,79.7,-,-,-,-,-,-
